Data reported in ChEMBL document CHEMBL1156693, “Novel N-(phosphonomethyl) glycine derivatives: Design, characterization and biological activity” (Eur J Med Chem, 2008).
Activity calls are given as the source filed them. The rule behind the calls is not given here.

Columns and labels:
[1] = Cytotoxicity against human 293T after 72 hrs by MTT assay; assay type: cell-based; settings: HEK-293T
Procedure, shortened: (§1)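 Cells at 37 °C, 5% CO2; 293T in DMEM, others in RPMI 1640, both with 2 mM L-glutamine and 10% FCS. Seeded 10⁴ cells/well, 24 h preincubation, then compounds 0.195–200 µM (DMSO ≤1% final) for 72 h continuous. MTT added, 4 h, formazan dissolved in 5% formic acid-acidified DMSO, absorbance read; IC50 = concentration giving 50% survival decrease.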

Mus musculus [2] = experiment: Clastogenic effect on C57BL mouse assessed as number of metaphase chromosomal fragments in bone marrow cells at 100 mg/kg, ip after 48 hrs; assay type: functional; settings: route intraperitoneal
Procedure, shortened: (§2)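 Inbred male and female C57Bl mice, groups of 3 males + 3 females, dosed i.p. (0.9% NaCl vehicle/negative control); mitomycin C 3.5 mg/kg positive control. Colchicine 40 mg/kg i.p. 1 h before femoral bone marrow harvest; hypotonic 0.075 M KCl 20 min at 37 °C, methanol-acetic acid fixation, Giemsa stain; ≥50 metaphases per animal scored; group mean ± SE.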

Mus musculus [3] = experiment: Clastogenic effect on C57BL mouse assessed as mitotic index in bone marrow cells at 100 mg/kg, ip after 24 hrs; assay type: functional; settings: route intraperitoneal
Procedure, shortened: (§3)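 C57Bl mice (3 males + 3 females per group) given compound i.p.; saline controls. Colchicine 40 mg/kg i.p. 1 h before bone marrow harvest from femur; hypotonic KCl, fixed, Giemsa-stained slides. Mitotic index = dividing cells counted among 1500 cells per animal; per-animal values averaged as group mean ± SE.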

Mus musculus [4] = experiment: Clastogenic effect on C57BL mouse assessed as number of metaphase chromosomal breaks in bone marrow cells at 100 mg/kg, ip after 24 hrs; assay type: functional; settings: route intraperitoneal; procedure, shortened: as §2
Mus musculus [5] = experiment: Clastogenic effect on C57BL mouse assessed as number of metaphase chromosome telomere/telomeric fusion in bone marrow cells at 10 mg/kg, ip after 48 hrs; assay type: functional; settings: route intraperitoneal; procedure, shortened: as §2
Mus musculus [6] = experiment: Clastogenic effect on C57BL mouse assessed as mitotic index in bone marrow cells at 100 mg/kg, ip after 48 hrs; assay type: functional; settings: route intraperitoneal; procedure, shortened: as §3
Mus musculus [7] = experiment: Clastogenic effect on C57BL mouse assessed as number of metaphase chromosomal fragments in bone marrow cells at 10 mg/kg, ip after 24 hrs; assay type: functional; settings: route intraperitoneal; procedure, shortened: as §2
LAMA-84 = experiment: Cytotoxicity against human LAMA-84 cells after 72 hrs by MTT assay; assay type: functional, cell-based; settings: LAMA-84, 72 h; procedure, shortened: as §1
Mus musculus [8] = experiment: Clastogenic effect on C57BL mouse assessed as number of metaphase chromosomal fragments in bone marrow cells at 100 mg/kg, ip after 24 hrs; assay type: functional; settings: route intraperitoneal; procedure, shortened: as §2
Mus musculus [9] = experiment: Clastogenic effect on C57BL mouse assessed as mitotic index in bone marrow cells at 10 mg/kg, ip after 48 hrs; assay type: functional; settings: route intraperitoneal; procedure, shortened: as §3
Mus musculus [10] = experiment: Clastogenic effect on C57BL mouse assessed as number of metaphase chromosomal centromere/centromeric fusion in bone marrow cells at 100 mg/kg, ip after 48 hrs; assay type: functional; settings: route intraperitoneal; procedure, shortened: as §2
Mus musculus [11] = experiment: Clastogenic effect on C57BL mouse assessed as number of metaphase chromosomal centromere/centromeric fusion in bone marrow cells at 10 mg/kg, ip after 24 hrs; assay type: functional; settings: route intraperitoneal; procedure, shortened: as §2
Mus musculus [12] = experiment: Clastogenic effect on C57BL mouse assessed as number of metaphase chromosomal breaks in bone marrow cells at 100 mg/kg, ip after 48 hrs; assay type: functional; settings: route intraperitoneal; procedure, shortened: as §2
Mus musculus [13] = experiment: Clastogenic effect on C57BL mouse assessed as number of metaphase chromosomal centromere/centromeric fusion in bone marrow cells at 100 mg/kg, ip after 24 hrs; assay type: functional; settings: route intraperitoneal; procedure, shortened: as §2
Mus musculus [14] = experiment: Clastogenic effect on C57BL mouse assessed as bone marrow cells with abberation at 10 mg/kg, ip after 24 hrs; assay type: functional; settings: route intraperitoneal; procedure, shortened: as §2
EJ = experiment: Cytotoxicity against human EJ cells after 72 hrs by MTT assay; assay type: functional, cell-based; procedure, shortened: as §1
Mus musculus [15] = experiment: Clastogenic effect on C57BL mouse assessed as number of metaphase chromosomal centromere/centromeric fusion in bone marrow cells at 10 mg/kg, ip after 48 hrs; assay type: functional; settings: route intraperitoneal; procedure, shortened: as §2
Mus musculus [16] = experiment: Clastogenic effect on C57BL mouse assessed as number of metaphase chromosomal breaks in bone marrow cells at 10 mg/kg, ip after 24 hrs; assay type: functional; settings: route intraperitoneal; procedure, shortened: as §2
Mus musculus [17] = experiment: Clastogenic effect on C57BL mouse assessed as bone marrow cells with abberation at 100 mg/kg, ip after 48 hrs; assay type: functional; settings: route intraperitoneal; procedure, shortened: as §2
Mus musculus [18] = experiment: Clastogenic effect on C57BL mouse assessed as number of metaphase chromosomal fragments in bone marrow cells at 10 mg/kg, ip after 48 hrs; assay type: functional; settings: route intraperitoneal; procedure, shortened: as §2
Mus musculus [19] = experiment: Clastogenic effect on C57BL mouse assessed as number of metaphase chromosomal breaks in bone marrow cells at 10 mg/kg, ip after 48 hrs; assay type: functional; settings: route intraperitoneal; procedure, shortened: as §2
K562 = experiment: Cytotoxicity against human K562 cells after 72 hrs by MTT assay; assay type: functional, cell-based; settings: K562, 72 h; procedure, shortened: as §1
Mus musculus [20] = experiment: Clastogenic effect on C57BL mouse assessed as bone marrow cells with abberation at 10 mg/kg, ip after 48 hrs; assay type: functional; settings: route intraperitoneal; procedure, shortened: as §2
Mus musculus [21] = experiment: Clastogenic effect on C57BL mouse assessed as number of metaphase chromosome telomere/telomeric fusion in bone marrow cells at 100 mg/kg, ip after 24 hrs; assay type: functional; settings: route intraperitoneal; procedure, shortened: as §2
DOHH-2 [22] = experiment: Cytotoxicity against human DOHH2 cells after 72 hrs by MTT assay; assay type: functional, cell-based; settings: DOHH-2, 72 h; procedure, shortened: as §1
Mus musculus [23] = experiment: Clastogenic effect on C57BL mouse assessed as bone marrow cells with abberation at 100 mg/kg, ip after 24 hrs; assay type: functional; settings: route intraperitoneal; procedure, shortened: as §2
HD-MY-Z = experiment: Cytotoxicity against human HD-MY-Z cells after 72 hrs by MTT assay; assay type: functional, cell-based; procedure, shortened: as §1
Mus musculus [24] = experiment: Clastogenic effect on C57BL mouse assessed as number of metaphase chromosome telomere/telomeric fusion in bone marrow cells at 10 mg/kg, ip after 24 hrs; assay type: functional; settings: route intraperitoneal; procedure, shortened: as §2
HL-60 = experiment: Cytotoxicity against human HL60 cells after 72 hrs by MTT assay; assay type: functional, cell-based; settings: HL-60, 72 h; procedure, shortened: as §1
Mus musculus [25] = experiment: Clastogenic effect on C57BL mouse assessed as number of metaphase chromosome telomere/telomeric fusion in bone marrow cells at 100 mg/kg, ip after 48 hrs; assay type: functional; settings: route intraperitoneal; procedure, shortened: as §2
Mus musculus [26] = experiment: Clastogenic effect on C57BL mouse assessed as mitotic index in bone marrow cells at 10 mg/kg, ip after 24 hrs; assay type: functional; settings: route intraperitoneal; procedure, shortened: as §3
DOHH-2 [27] = experiment: Induction of apoptosis in human DOHH2 cells assessed as increase in histone-associated oligonucleotide level after 24 hrs by ELISA; assay type: functional, cell-based
Procedure, shortened: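 DOHH-2 cells exposed 24 h to equitoxic compound concentrations versus untreated control; cytosolic fractions of 1 × 10⁴ cells used in sandwich ELISA (anti-histone capture, peroxidase-conjugated anti-DNA detection) for histone-associated DNA fragments, read at 405 nm; means ± SD of three independent experiments.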

| SMILES | IC50 [1] [µM] | Activity (Mus musculus [2]) | Activity (Mus musculus [3]) [%] | Activity (Mus musculus [4]) | Activity (Mus musculus [5]) | Activity (Mus musculus [6]) [%] | Activity (Mus musculus [7]) | IC50 (LAMA-84) [µM] | Activity (Mus musculus [8]) | Activity (Mus musculus [9]) [%] | Activity (Mus musculus [10]) | Activity (Mus musculus [11]) | Activity (Mus musculus [12]) | Activity (Mus musculus [13]) | Activity (Mus musculus [14]) [%] | IC50 (EJ) [µM] | Activity (Mus musculus [15]) | Activity (Mus musculus [16]) | Activity (Mus musculus [17]) [%] | Activity (Mus musculus [18]) | also measured |
| --- | --- | --- | --- | --- | --- | --- | --- | --- | --- | --- | --- | --- | --- | --- | --- | --- | --- | --- | --- | --- | --- |
| COP(=O)(CNC1(C(=O)O)CCCCCC1)OC | > 200 | 0 | 13.24 | 7 | 0 | 12 | 0 | 91.2 | 0 | 9.58 | 3 | 7 | 4 | 3 | 2.85 | 151 | 3 | 3 | 2.72 | 0 | Activity (Mus musculus [19]): 0; IC50 (K562): 101 µM; Activity (Mus musculus [20]): 1%; Activity (Mus musculus [21]): 0; IC50 (DOHH-2 [22]): 88.1 µM; Activity (Mus musculus [23]): 3.33%; IC50 (HD-MY-Z): 169 µM; Activity (Mus musculus [24]): 0; IC50 (HL-60): 85.9 µM; Activity (Mus musculus [25]): 0; Activity (Mus musculus [26]): 14.37% |
| COP(=O)(CNC1(C(=O)O)CCCCCCC1)OC | 176 | 0 | 13.06 | 4 | 0 | 9.67 | 1 | 71.4 | 3 | 13.95 | 12 | 10 | 3 | 11 | 3.71 | 115 | 14 | 2 | 5 | 1 | Activity (DOHH-2 [27]): Active; Activity (Mus musculus [19]): 0; IC50 (K562): 79.1 µM; Activity (Mus musculus [20]): 4.67%; Activity (Mus musculus [21]): 1; IC50 (DOHH-2 [22]): 37.4 µM; Activity (Mus musculus [23]): 5.43%; IC50 (HD-MY-Z): 127 µM; Activity (Mus musculus [24]): 0; IC50 (HL-60): 73.5 µM; Activity (Mus musculus [25]): 0; Activity (Mus musculus [26]): 11.35% |
| COP(=O)(CNC1(C(=O)O)CCCCCCCCCCC1)OC | 159 | 6 | 11.82 | 4 | 0 | 12.82 | 2 | 67.3 | 0 | 8.6 | 11 | 11 | 6 | 11 | 5.57 | 111 | 12 | 4 | 10 | 1 | Activity (DOHH-2 [27]): Active; Activity (Mus musculus [19]): 2; IC50 (K562): 47.1 µM; Activity (Mus musculus [20]): 5%; Activity (Mus musculus [21]): 0; IC50 (DOHH-2 [22]): 20.1 µM; Activity (Mus musculus [23]): 4.29%; IC50 (HD-MY-Z): 67.3 µM; Activity (Mus musculus [24]): 0; IC50 (HL-60): 41.4 µM; Activity (Mus musculus [25]): 2; Activity (Mus musculus [26]): 11.13% |
| COP(=O)(CNC1(C(=O)O)CCCCC1)OC | > 200 | 0 | 7.15 | 7 | 0 | 9.23 | 0 | 98.6 | 1 | 6.71 | 12 | 11 | 14 | 20 | 5.33 | 116 | 9 | 4 | 7.42 | 1 | Activity (Mus musculus [19]): 6; IC50 (K562): 128 µM; Activity (Mus musculus [20]): 5.33%; Activity (Mus musculus [21]): 0; IC50 (DOHH-2 [22]): 84.2 µM; Activity (Mus musculus [23]): 8.34%; IC50 (HD-MY-Z): 164 µM; Activity (Mus musculus [24]): 0; IC50 (HL-60): 136 µM; Activity (Mus musculus [25]): 0; Activity (Mus musculus [26]): 7.27% |
| COP(=O)(CNC1(C(=O)O)CCCC1)OC | > 200 | 0 | 10.97 | 8 | 1 | 8.33 | 1 | 162 | 3 | 10.66 | 8 | 9 | 6 | 10 | 4.85 | > 200 | 13 | 7 | 6.4 | 0 | Activity (Mus musculus [19]): 6; IC50 (K562): > 200 µM; Activity (Mus musculus [20]): 5.77%; Activity (Mus musculus [21]): 0; IC50 (DOHH-2 [22]): 145 µM; Activity (Mus musculus [23]): 7%; IC50 (HD-MY-Z): > 200 µM; Activity (Mus musculus [24]): 0; IC50 (HL-60): 157 µM; Activity (Mus musculus [25]): 2; Activity (Mus musculus [26]): 10.39% |
